An excerpt weighted towards active compounds, which were near 1.9% of everything screened.
Yeast superoxide – lowers age-related superoxide in aged yeast cells. S. cerevisiae aged cells, superoxide DHE fluorescence; stronger effect = lower value. superoxide response (% of plate mean), % at 10 µM. 330,000 compounds, 0.18% hits;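 active = superoxide response under a set limit, about three screen SD below normal, cut at about 65% in these data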;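 note: yeast aged for seven days with compound at 30 °C before DHE staining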
beta cell repl – MIN6 beta-cell proliferation induction; MIN6 cells proliferation, ATPlite luminescence, 48 h; cells starved in 0.2% serum; 100% = growth in 10% serum; proliferation, % at 10 µM; 330,000 compounds, 0.29% hits; AID 2380;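 active = compounds whose signal lies at least 3.5 SD above the mean of all wells on their plate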
PG9 binder – binds the HIV-1 gp120 antibody PG9; TR-FRET gp120-PG9 antibody binding; 360,000 compounds, 0.43% hits; inhibition, % at 6.7 µM; in the data active = inhibition above about 8.5%
Rev-erbA mod – Rev-erb alpha (human) modulation; AID 1259318; Rev-erbα–FITC-DNA binding, fluorescence polarization, 90 min; activity, % at 10 µM; 370,000 compounds, 0.79% hits; P20393;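 active = activity above about 14%, limit read from the data; passing the limit was not always enough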
UCH37 DUB inh – blocks the human deubiquitinase UCH37; Q9Y5K5; purified proteasome/UCH37, Ub-AMC cleavage fluorescence; inhibition, % (test concentration not listed); 330,000 compounds, 0.33% hits; AID 588478;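 active = mean inhibition over replicate wells above about 20%, limit read from the data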
Target sequence (Q9Y5K5 whole entry, looked up): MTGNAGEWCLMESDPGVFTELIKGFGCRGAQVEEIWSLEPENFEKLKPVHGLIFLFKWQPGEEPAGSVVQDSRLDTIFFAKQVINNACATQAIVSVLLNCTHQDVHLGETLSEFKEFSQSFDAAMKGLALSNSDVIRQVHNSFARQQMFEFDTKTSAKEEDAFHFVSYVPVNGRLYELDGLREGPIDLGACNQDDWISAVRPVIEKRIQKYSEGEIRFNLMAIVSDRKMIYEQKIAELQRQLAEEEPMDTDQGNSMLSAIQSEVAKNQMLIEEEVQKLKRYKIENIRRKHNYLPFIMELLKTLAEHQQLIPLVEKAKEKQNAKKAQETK
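Material: human UCH37 enzyme supplied as purified proteasome complex / Amount: 0.15 nM proteasome as dispensed / Buffer or medium: pH 7.4 Tris-HCl (50 mM) with ovalbumin, ATP-MgCl2, DTT / Times: preincubation 30 min, reaction 25 min, room temperature / Technique: AMC fluorescence from Ub-AMC cleavage, excitation 355 nm, emission 460 nm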
Rce1 inh – blocks yeast Ras-converting enzyme | AID 2563 | 290,000 compounds, 0.27% hits | calls only | yeast membranes, quenched prenylated peptide cleavage fluorescence;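 active = fall in fluorescence gain of 50% or more versus controls, with final raw signal at or below 3038400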
Target sequence (Q03530 whole entry, looked up): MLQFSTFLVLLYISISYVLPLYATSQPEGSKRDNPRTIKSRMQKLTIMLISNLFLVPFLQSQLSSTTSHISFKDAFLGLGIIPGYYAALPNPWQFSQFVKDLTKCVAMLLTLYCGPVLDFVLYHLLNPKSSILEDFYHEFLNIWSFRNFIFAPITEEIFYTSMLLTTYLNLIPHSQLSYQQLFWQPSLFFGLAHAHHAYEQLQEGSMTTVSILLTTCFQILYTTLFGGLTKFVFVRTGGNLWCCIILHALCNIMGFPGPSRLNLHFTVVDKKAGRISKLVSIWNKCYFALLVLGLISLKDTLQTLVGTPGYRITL
PG9 binder conf – PG9 antibody binding, confirmed; shares compounds with PG9 binder; TR-FRET PG9 antibody binding, biochemical; inhibition, % at 6.7 µM; 1,500 compounds, 90% hits; AID 651571; in the data active = inhibition above about 9%
PGV04 Ab binding – counter-screen for PG9 binders: binding control antibody PGV04 | 1,500 compounds, 95% hits | inhibition, % at 6.7 µM | shares compounds with PG9 binder | TR-FRET PGV04 antibody-gp120 binding, biochemical; in the data active = inhibition above about 9.5%
PG9 binder DR – PG9 antibody binding, dose response | shares compounds with PG9 binder | TR-FRET PG9 antibody-gp120 binding inhibition | 95 tested, under 10 active | AID 651848 | IC50, µM; in the data active = IC50 below about 10 µM
PGV04 binding DR – counter-screen for PG9 binders: binding to control antibody PGV04. shares compounds with PG9 binder. TR-FRET binding to control antibody PGV04. IC50, µM. 95 compounds, 20% hits. AID 651937
PG126 binding DR – binds control antibody PG126 in PG9 counter-screen; shares compounds with PG9 binder; 95 compounds, 20% hits; IC50, µM; TR-FRET binding to antibody PG126, counterscreen
NR1D1 mod conf – confirmation of modulators of human Rev-erb alpha DNA binding | shares compounds with Rev-erbA mod | Rev-erb alpha FITC-DNA binding, fluorescence polarization, 90 min | activation, % at 25 µM | 3,000 compounds, 61% hits | AID 1259319;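 active = activation at or above a set limit, or at least 3 SD above the negative control mean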
RORg counter – affects RORgamma DNA binding in a Rev-erb alpha counter-screen; shares compounds with Rev-erbA mod; purified RORgamma protein-FITC-DNA binding, fluorescence polarization; IC50, µM; 910 compounds, 8% hits;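 active = Compounds whose fitted half-maximal concentration for disrupting protein-DNA binding is below 10 micromolar; the record names Rev-erb in its text, so the target is in doubt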
Of the large screens only hits and unclear results are named; the others gave an inactive call (follow-up assays come after a bar, where shown). Cut-off read from the data, not from the text of the source, unless noted: active = IC50 below about 9 µM; inactive = the rest.

COc1ccc(C(=O)Nc2nnc(Cc3cccs3)s2)cc1OC	PG9 binder 33.1, Rev-erbA mod 46.4 | PG9 binder conf 45.2 | PGV04 Ab binding 75.2 | NR1D1 mod conf 47.2 | RORg counter inactive
COc1cc(C(=O)Nc2nnc(Cc3ccccc3)s2)cc(OC)c1OC	none (no result: beta cell repl)
CCCC(=O)Nc1sc(C)c(-c2ccc(OC)cc2)c1C#N	PG9 binder 9.1, Rev-erbA mod 23.9 | PG9 binder conf 18.5 | PGV04 Ab binding 23.4 | NR1D1 mod conf 28.0
Cc1cc(C)c2c(N)c(C(=O)Nc3ccccc3Br)sc2n1	PG9 binder 9.1, Rev-erbA mod 38.3 | PG9 binder conf 23.3 | PGV04 Ab binding 38.2 | NR1D1 mod conf 27.9
O=C(CCCCn1c(=S)[nH]c2ccsc2c1=O)NCc1ccc2c(c1)OCO2	PG9 binder 15.3, Rev-erbA mod 20.0 | PG9 binder conf 16.4 | PGV04 Ab binding 28.1 | NR1D1 mod conf inactive
COc1ccc(C(=O)NC(=S)Nc2nc(C)c(C(=O)N(C)C)s2)cc1	none
O=C(CSCc1cccc(Cl)c1)NN=Cc1ccc(OCC(=O)N2CCCCC2)cc1	none (no result: Yeast superoxide, beta cell repl, PG9 binder, Rev-erbA mod, Rce1 inh)
COc1ccc2cc(C)c(SCC(=O)Nc3cc(C)on3)nc2c1	PG9 binder 34.2, Rev-erbA mod 108.7 | PG9 binder conf 45.5 | PGV04 Ab binding 63.6 | NR1D1 mod conf 33.0 | RORg counter inactive
COc1ccc(C(=O)Nc2scc(-c3ccc(Cl)cc3Cl)c2C(N)=O)cc1	PG9 binder 9.8, Rev-erbA mod 62.0 | PG9 binder conf inactive | PGV04 Ab binding 19.0 | NR1D1 mod conf 55.6 | RORg counter inactive
CCOc1ccc(S(=O)(=O)Nc2nc3ccccc3nc2-n2ccc(=NC(=O)c3ccccc3C)cc2)cc1	PG9 binder 40.2, Rev-erbA mod 39.1 | PG9 binder conf 32.3 | PGV04 Ab binding 65.2 | NR1D1 mod conf 59.3 | RORg counter inactive
CC(=O)N1N=C(c2cccc(Br)c2)OC12CCCC2	none
O=C(COC(=O)c1cccc(-n2cnnn2)c1)c1ccccc1	none
COC(=O)CSc1nc2cc(OC)ccc2cc1C#N	none
CCSc1nc(C2CC2)cc(-c2cccs2)c1C#N	none
CSc1ccc(C=NNc2cccc(C(=O)O)c2)cc1	none (no result: Yeast superoxide, beta cell repl, PG9 binder, Rev-erbA mod, Rce1 inh)
COc1ccc(C2C(C(C)=O)=C(C)N=c3sc(=Cc4ccco4)c(=O)n32)c(OC)c1 (centres undefined)	none (no result: Yeast superoxide, beta cell repl, PG9 binder, Rev-erbA mod, Rce1 inh)
c1ccc2nc(-c3ccc(N4CCOCC4)cc3)ccc2c1	PG9 binder 38.7, Rev-erbA mod 90.4 | PG9 binder conf 44.8 | PGV04 Ab binding 41.7 | PG9 binder DR inactive | PGV04 binding DR 3.66 | PG126 binding DR 4.17 | NR1D1 mod conf 63.6 | RORg counter inactive
O=C(CC1=NNC(=O)C1)NN=Cc1ccccc1[N+](=O)[O-]	none (no result: Yeast superoxide, beta cell repl, PG9 binder, Rev-erbA mod, Rce1 inh)
CCOCCCn1c(SCC(=O)Nc2ccccc2)nc2ccccc2c1=O	none
CCOc1ccccc1NC(=O)c1ccc(OCC(=O)N2CCOCC2)c(OC)c1	none (no result: Rce1 inh)
Cc1ccc2nc(SCC(=O)NCc3cccs3)c(C#N)cc2c1	PG9 binder 15.2, Rev-erbA mod 46.8 | PG9 binder conf 37.3 | PGV04 Ab binding 48.6 | NR1D1 mod conf 21.7
N=C1C(c2nc3ccccc3s2)=C(O)CN1NC(=O)c1ccccc1[N+](=O)[O-]	none
Cc1ccc(Cl)cc1-n1c(SCC(=O)NCCC2=CCCCC2)nc2n[nH]c(C)c2c1=N	PG9 binder 14, Rev-erbA mod 29 | PG9 binder conf 15 | PGV04 Ab binding 20 | NR1D1 mod conf inactive
CC1CN(S(=O)(=O)c2ccc(C(=O)Nc3nc(-c4cc5ccccc5o4)cs3)cc2)CC(C)O1 (centres undefined)	PG9 binder 63.4, Rev-erbA mod 64.3 | PG9 binder conf 71.0 | PGV04 Ab binding 79.2 | NR1D1 mod conf inactive
Cc1ccc2cc(C#N)c(SCC(=O)NNC(=O)Cc3ccccc3)nc2c1	PG9 binder 20.0, Rev-erbA mod 52.3 (no result: Yeast superoxide, beta cell repl, UCH37 DUB inh, Rce1 inh) | PG9 binder conf 38.3 | PGV04 Ab binding 41.3 | NR1D1 mod conf 43.8 | RORg counter inactive
COc1ccc2cc(C#N)c(SCC(=O)NNC(=O)Cc3ccccc3)nc2c1	PG9 binder 27.3, Rev-erbA mod 37.8 | PG9 binder conf 23.6 | PGV04 Ab binding 52.1 | NR1D1 mod conf inactive
Cc1ccccc1OCC(=O)NCC(=O)NN=Cc1ccc(Br)o1	none (no result: Yeast superoxide, beta cell repl, PG9 binder, Rev-erbA mod, Rce1 inh)
Cc1cccc2cc(C#N)c(SCC(=O)N3CCC(C)CC3)nc12	PG9 binder 8.8, Rev-erbA mod 53.2 | PG9 binder conf 12.1 | PGV04 Ab binding 16.1 | NR1D1 mod conf 64.6 | RORg counter inactive
Cc1nc2sc(C(=O)OCC(=O)N3c4ccccc4CC3C)c(C)c2c(=O)[nH]1 (centres undefined)	PG9 binder 9.9, Rev-erbA mod 20 | PG9 binder conf 21 | PGV04 Ab binding 26 | NR1D1 mod conf inactive
Cc1ccc(CNC(=O)CS(=O)(=O)Cc2nc(-c3ccc(C)cc3)oc2C)cc1	PG9 binder 28.4, Rev-erbA mod 27.8 | PG9 binder conf 20.0 | PGV04 Ab binding 53.2 | NR1D1 mod conf inactive
O=C(CSc1ncnc2c1oc1ccccc12)NCc1ccc(F)cc1	PG9 binder 51, Rev-erbA mod 395 | PG9 binder conf 25 | PGV04 Ab binding 74 | NR1D1 mod conf 434 | RORg counter inactive
Cc1ccccc1-n1c(SCC(=O)Nc2ccccc2Cl)nc2n[nH]c(C)c2c1=N	none
COc1ccc2cc(OCC(=O)NNC(=O)Nc3ccc(F)cc3)ccc2c1	PG9 binder 23, Rev-erbA mod 42 | PG9 binder conf 34 | PGV04 Ab binding 45 | NR1D1 mod conf 35 | RORg counter 3.1
Cc1occc1C(=O)NN=C/C=C/c1ccccc1[N+](=O)[O-]	none (no result: Yeast superoxide, beta cell repl, PG9 binder, Rev-erbA mod, Rce1 inh)
Cc1cc(C=NO)c(C)n1-c1ccc(Br)cc1	none (no result: Yeast superoxide, beta cell repl, PG9 binder, Rev-erbA mod, Rce1 inh)
O=C(Cn1c2ccccc2c(=O)c2ccccc21)N/N=C/c1cc([N+](=O)[O-])ccc1N1CCCCC1	none (no result: UCH37 DUB inh)
O=C(CSc1ncnc2c1oc1ccccc12)Nc1cccc(F)c1	PG9 binder 69, Rev-erbA mod 343 | PG9 binder conf 67 | PGV04 Ab binding 87 | NR1D1 mod conf 322 | RORg counter inactive
CC(=O)OC1CC(C)(C)N(OC(=O)c2ccccc2)C(C)(C)C1	none
